Measurements: ChEMBL document CHEMBL2163278, “α-Substituted β-oxa isosteres of fosmidomycin: synthesis and biological evaluation” (J Med Chem, 2012)

Columns and labels:
Plasmodium falciparum [1] = assay: Antiplasmodial activity against chloroquine-sensitive Plasmodium falciparum 3D7 incubated for 3 days by HRP2 detection based ELISA method; format: functional, organism-based; details: 3D7, 72 h
Outline: (§1)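 P. falciparum in continuous in vitro culture, growth inhibition assay. Each compound was tested in 12 serial dilutions, in duplicate. IC50 is the mean of at least two independent experiments.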

[2] = Inhibition of recombinant Plasmodium falciparum recombinant IspC using […]1-Deoxy-D-xylulose 5-phosphate substrate by photometric assay
Outline: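 Enzyme IC50 from nonlinear regression of inhibition data; mean ± SD from nine or more data points.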

Plasmodium falciparum [3] = assay: Antiplasmodial activity against chloroquine-resistant Plasmodium falciparum Dd2 incubated for 3 days by HRP2 detection based ELISA method; format: functional, organism-based; details: Dd2, 72 h; outline: as §1

SMILES	IC50 (Plasmodium falciparum [1])	IC50 [2]	IC50 (Plasmodium falciparum [3])
Cc1ccc(C(OCC(=O)NO)P(=O)(O)O)cc1 (stereo not given)	> 50000 nM	1800 nM	
CN(O)C(=O)COC(c1ccc(F)c(F)c1)P(=O)(OCOC(=O)C(C)(C)C)OCOC(=O)C(C)(C)C (stereo not given)	13 nM		22 nM
CCOC(=O)ON(C)C(=O)COC(c1ccc(F)c(F)c1)P(=O)(OCOC(=O)C(C)(C)C)OCOC(=O)C(C)(C)C (stereo not given)	23 nM		19 nM
CCNC(=O)ON(C)C(=O)COC(c1ccc(F)c(F)c1)P(=O)(OCOC(=O)C(C)(C)C)OCOC(=O)C(C)(C)C (stereo not given)	31 nM		22 nM
CN(O)C(=O)CCC(c1ccccc1)P(=O)(O)O (stereo not given)		3.1 nM	
Cc1ccc(C(CCC(=O)N(C)O)P(=O)(O)O)cc1 (stereo not given)		14 nM	
CN(O)C(=O)COC(c1ccccc1)P(=O)(O)O (stereo not given)	1200 nM	37 nM	700 nM
CN(O)C(=O)COC(c1cccc2ccccc12)P(=O)(O)O (stereo not given)	520 nM	39 nM	350 nM
CN(O)C(=O)COC(c1ccc(F)cc1)P(=O)(O)O (stereo not given)	480 nM	27 nM	350 nM
CN(O)C(=O)COC(c1ccc(F)cc1F)P(=O)(O)O (stereo not given)	1300 nM	65 nM	1200 nM
CN(O)C(=O)COC(c1ccc(F)c(F)c1)P(=O)(O)O (stereo not given)	540 nM	12 nM	130 nM
CN(O)C(=O)COC(c1ccc(Cl)c(Cl)c1)P(=O)(O)O (stereo not given)	240 nM	14 nM	140 nM
Cc1ccc(C(OCC(=O)N(C)O)P(=O)(O)O)cc1 (stereo not given)	180 nM	25 nM	190 nM
CCN(O)C(=O)COC(c1ccccc1)P(=O)(O)O (stereo not given)	8100 nM	210 nM	3800 nM
O=C(COC(c1ccccc1)P(=O)(O)O)NO (stereo not given)	> 50000 nM	1500 nM	
O=C(COC(c1ccc(F)cc1F)P(=O)(O)O)NO (stereo not given)	> 50000 nM	1700 nM	
O=CN(O)CCCP(=O)(O)O [FOSMIDOMYCIN SODIUM]	880 nM		810 nM
